Measurements from ChEMBL document CHEMBL4622983, “Structure-Activity Relationship Studies of α-Ketoamides as Inhibitors of the Phospholipase A and Acyltransferase Enzyme Family” (J Med Chem, 2020).
Calls of active or inactive are those of the source. The rule behind the calls is not given here.

Key:
U2OS [1] = test: Downregulation of N-palmitoylethanolamine level in human U2OS cells at 10 uM after 4 hrs by LC-MS/MS analysis; assay type: functional, cell-based
Method in brief: (§1)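 U2OS cells transfected with PLAAT2, PLAAT5 or empty vector (PEI, 1:5 plasmid/PEI). At 24 h, switched to serum-free medium with 10 μM compound (0.1% DMSO) or DMSO for 4 h at 37 °C. Pellets extracted with MTBE against deuterated internal standards. NAEs, 2-AG and free fatty acids quantified by LC–MS/MS, normalized to live cell count. Four biological replicates; one-way ANOVA.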

[2] = molecular target: T1, Phospholipase A and acyltransferase 2 (Homo sapiens) (UniProt Q9NWW9); test: Inhibition of full-length C-terminal FLAG-tagged human PLAAT2 expressed in human U2OS cells assessed as reduction in absolute N-docosahexaenoylethanolamine level at 10 uM incubated for 4 hrs by LC-MS/MS analysis; assay type: cell-based; method in brief: as §1
T1 sequence (whole entry): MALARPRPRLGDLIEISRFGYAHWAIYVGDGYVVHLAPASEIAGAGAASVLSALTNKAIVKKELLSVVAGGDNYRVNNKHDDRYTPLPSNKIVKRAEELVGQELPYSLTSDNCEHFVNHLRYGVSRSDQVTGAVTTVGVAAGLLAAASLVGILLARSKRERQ

[3] = molecular target: Diacylglycerol lipase-alpha (Mus musculus) (UniProt Q6WQJ1); test: Inhibition of mouse brain membrane DAGLalpha assessed as enzyme remaining activity at 10 uM preincubated for 30 mins followed by MB064 or FP-TAMRA addition and measured after 15 mins by SDS-PAGE based ABPP analysis relative to control; assay type: cell membranes
Diacylglycerol lipase-alpha (Mus musculus), sequence (Q6WQJ1 whole entry): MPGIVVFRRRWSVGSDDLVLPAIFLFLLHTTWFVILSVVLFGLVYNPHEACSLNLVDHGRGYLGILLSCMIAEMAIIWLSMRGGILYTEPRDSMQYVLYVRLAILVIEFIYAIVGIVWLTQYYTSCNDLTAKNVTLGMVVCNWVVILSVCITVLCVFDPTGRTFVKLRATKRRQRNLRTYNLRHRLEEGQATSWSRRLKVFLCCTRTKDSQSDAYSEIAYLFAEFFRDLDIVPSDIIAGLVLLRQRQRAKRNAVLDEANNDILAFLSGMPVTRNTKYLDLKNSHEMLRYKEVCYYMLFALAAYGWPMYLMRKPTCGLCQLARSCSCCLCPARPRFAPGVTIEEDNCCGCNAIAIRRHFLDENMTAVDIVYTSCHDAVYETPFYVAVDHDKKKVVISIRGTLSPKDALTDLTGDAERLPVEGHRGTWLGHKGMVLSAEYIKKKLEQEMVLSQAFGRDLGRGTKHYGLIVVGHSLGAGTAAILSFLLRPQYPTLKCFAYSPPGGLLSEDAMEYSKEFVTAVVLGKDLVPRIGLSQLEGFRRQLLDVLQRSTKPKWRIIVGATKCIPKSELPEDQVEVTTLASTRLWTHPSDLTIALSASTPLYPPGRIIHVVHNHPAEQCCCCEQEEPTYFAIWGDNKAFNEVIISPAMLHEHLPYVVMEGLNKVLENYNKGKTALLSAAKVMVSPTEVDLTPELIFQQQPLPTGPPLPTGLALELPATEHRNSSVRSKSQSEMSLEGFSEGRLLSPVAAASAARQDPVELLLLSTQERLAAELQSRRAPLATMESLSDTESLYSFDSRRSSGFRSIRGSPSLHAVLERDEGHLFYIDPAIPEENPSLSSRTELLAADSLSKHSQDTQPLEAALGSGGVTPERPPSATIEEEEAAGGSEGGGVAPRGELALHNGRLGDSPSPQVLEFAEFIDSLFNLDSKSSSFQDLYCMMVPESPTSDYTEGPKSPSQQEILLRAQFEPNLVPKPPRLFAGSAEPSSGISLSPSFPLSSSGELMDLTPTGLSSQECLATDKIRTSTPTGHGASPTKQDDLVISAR
Method in brief: (§2)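 Mouse brain membrane proteome (2 μg/μL) preincubated with 10 μM inhibitor for 30 min at rt. Then MB064 250 nM or FP-TAMRA 500 nM for 15 min at rt. Resolved on 10% SDS-PAGE, fluorescence normalized to Coomassie. Reported as % remaining activity ± SD, n = 3.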

[4] = molecular target: Cytosolic phospholipase A2 (Homo sapiens) (UniProt P47712); test: Inhibition of human PLA2G4A expressed in HEK293T cell lysates at 50 uM preincubated for 30 mins followed by FP-TAMRA addition and measured after 20 mins by SDS-PAGE based competitive ABPP analysis; assay type: cell-free; details: HEK-293T
Cytosolic phospholipase A2 (Homo sapiens), sequence (P47712 whole entry): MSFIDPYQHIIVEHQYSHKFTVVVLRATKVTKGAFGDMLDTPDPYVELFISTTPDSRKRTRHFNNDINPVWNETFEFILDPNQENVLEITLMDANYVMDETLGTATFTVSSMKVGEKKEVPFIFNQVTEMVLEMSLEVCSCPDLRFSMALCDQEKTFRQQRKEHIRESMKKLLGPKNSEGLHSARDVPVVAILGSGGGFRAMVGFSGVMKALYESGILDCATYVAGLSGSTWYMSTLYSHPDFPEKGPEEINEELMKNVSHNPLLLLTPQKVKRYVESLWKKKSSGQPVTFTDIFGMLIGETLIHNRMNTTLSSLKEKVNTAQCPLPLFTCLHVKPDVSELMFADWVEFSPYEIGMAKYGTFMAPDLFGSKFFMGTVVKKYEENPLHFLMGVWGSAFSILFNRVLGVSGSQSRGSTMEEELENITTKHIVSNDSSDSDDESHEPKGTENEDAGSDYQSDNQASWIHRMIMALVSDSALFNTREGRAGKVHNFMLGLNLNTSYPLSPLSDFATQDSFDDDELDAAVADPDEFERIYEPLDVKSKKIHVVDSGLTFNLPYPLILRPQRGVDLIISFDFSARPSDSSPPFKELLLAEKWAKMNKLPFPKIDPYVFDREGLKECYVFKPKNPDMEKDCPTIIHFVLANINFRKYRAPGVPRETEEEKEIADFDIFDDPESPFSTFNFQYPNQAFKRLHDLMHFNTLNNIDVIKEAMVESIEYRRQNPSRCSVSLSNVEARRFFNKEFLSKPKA

[5] = molecular target: Cannabinoid receptor 2 (Homo sapiens) (UniProt P34972); test: Displacement of [3H]CP55940 from human CB2 receptor expressed in CHOK1 cell membranes at 10 uM by liquid scintillation spectrometry analysis; details: CHO-K1
Cannabinoid receptor 2 (Homo sapiens), sequence (P34972 whole entry): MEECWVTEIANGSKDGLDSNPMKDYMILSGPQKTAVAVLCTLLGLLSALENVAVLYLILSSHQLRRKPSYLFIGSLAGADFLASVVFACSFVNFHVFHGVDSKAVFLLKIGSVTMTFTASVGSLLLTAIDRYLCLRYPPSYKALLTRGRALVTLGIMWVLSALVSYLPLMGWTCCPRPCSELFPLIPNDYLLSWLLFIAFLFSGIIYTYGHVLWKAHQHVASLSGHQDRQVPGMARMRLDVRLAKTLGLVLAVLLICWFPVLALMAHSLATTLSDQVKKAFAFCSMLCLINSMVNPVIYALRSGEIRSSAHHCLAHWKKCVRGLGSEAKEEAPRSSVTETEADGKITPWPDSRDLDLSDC
Method in brief: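 [3H]CP55940 displacement at human CB1 or CB2 receptors, single test concentration 10 μM. Result expressed as % radioligand displacement ± SD (N = 2, n = 2).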

[6] = molecular target: Diacylglycerol lipase-beta (Mus musculus) (UniProt Q91WC9); test: Inhibition of mouse brain membrane DAGLbeta assessed as enzyme remaining activity at 10 uM preincubated for 30 mins followed by MB064 or FP-TAMRA addition and measured after 15 mins by SDS-PAGE based ABPP analysis relative to control; assay type: cell membranes; method in brief: as §2
Diacylglycerol lipase-beta (Mus musculus), sequence (Q91WC9 whole entry): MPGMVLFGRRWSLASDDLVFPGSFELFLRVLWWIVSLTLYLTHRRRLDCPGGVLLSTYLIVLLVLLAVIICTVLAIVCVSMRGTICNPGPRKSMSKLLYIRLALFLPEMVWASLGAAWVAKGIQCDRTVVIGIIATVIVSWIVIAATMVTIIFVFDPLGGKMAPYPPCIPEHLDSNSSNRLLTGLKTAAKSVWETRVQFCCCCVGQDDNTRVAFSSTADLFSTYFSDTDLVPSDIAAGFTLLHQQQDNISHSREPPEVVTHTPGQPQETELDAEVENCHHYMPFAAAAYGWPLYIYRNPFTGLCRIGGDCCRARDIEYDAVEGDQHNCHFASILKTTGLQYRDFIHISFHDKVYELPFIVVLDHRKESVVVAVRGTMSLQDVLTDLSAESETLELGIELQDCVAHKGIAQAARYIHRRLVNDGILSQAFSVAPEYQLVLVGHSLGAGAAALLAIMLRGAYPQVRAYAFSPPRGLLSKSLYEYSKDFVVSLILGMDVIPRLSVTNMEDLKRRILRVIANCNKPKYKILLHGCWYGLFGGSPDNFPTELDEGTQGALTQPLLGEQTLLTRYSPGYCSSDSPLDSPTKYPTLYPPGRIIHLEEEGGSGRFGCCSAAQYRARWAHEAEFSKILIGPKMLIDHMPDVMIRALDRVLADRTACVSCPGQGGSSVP

[7] = molecular target: T2, Phospholipase A and acyltransferase 5 (Homo sapiens) (UniProt Q96KN8); test: Inhibition of full-length C-terminal FLAG-tagged human PLAAT5 expressed in human U2OS cells assessed as reduction in absolute N-palmitoylethanolamine level at 10 uM incubated for 4 hrs by LC-MS/MS analysis; assay type: cell-based; method in brief: as §1
T2 sequence (whole entry): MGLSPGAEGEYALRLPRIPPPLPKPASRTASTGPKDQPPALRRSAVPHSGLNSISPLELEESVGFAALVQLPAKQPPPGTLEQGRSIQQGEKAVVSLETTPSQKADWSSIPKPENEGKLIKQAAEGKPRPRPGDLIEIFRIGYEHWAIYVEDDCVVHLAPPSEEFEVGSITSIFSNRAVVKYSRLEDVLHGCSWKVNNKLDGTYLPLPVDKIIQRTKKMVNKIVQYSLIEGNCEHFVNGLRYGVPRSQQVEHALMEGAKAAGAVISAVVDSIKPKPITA

[8] = molecular target: T2, Phospholipase A and acyltransferase 5 (Homo sapiens); test: Inhibition of full-length C-terminal FLAG-tagged human PLAAT5 expressed in human U2OS cells assessed as reduction in absolute N-linoleoylethanolamine level at 10 uM incubated for 4 hrs by LC-MS/MS analysis; assay type: cell-based; method in brief: as §1
[9] = molecular target: T1, Phospholipase A and acyltransferase 2 (Homo sapiens); test: Inhibition of full-length C-terminal FLAG-tagged human PLAAT2 expressed in human U2OS cells assessed as reduction in absolute N-stearoylethanolamine level at 10 uM incubated for 4 hrs by LC-MS/MS analysis; assay type: cell-based; method in brief: as §1
[10] = molecular target: N-acyl-phosphatidylethanolamine-hydrolyzing phospholipase D (Homo sapiens) (UniProt Q6IQ20); test: Inhibition of full length human NAPE-PLD expressed in HEK293T cells assessed as enzyme remaining activity at 10 uM using PED6 as substrate preincubated for 30 mins followed by substrate addition and measured for 1 hr at 2 mins relative to control; assay type: cell-based; details: HEK-293T
N-acyl-phosphatidylethanolamine-hydrolyzing phospholipase D (Homo sapiens), sequence (Q6IQ20 whole entry, looked up): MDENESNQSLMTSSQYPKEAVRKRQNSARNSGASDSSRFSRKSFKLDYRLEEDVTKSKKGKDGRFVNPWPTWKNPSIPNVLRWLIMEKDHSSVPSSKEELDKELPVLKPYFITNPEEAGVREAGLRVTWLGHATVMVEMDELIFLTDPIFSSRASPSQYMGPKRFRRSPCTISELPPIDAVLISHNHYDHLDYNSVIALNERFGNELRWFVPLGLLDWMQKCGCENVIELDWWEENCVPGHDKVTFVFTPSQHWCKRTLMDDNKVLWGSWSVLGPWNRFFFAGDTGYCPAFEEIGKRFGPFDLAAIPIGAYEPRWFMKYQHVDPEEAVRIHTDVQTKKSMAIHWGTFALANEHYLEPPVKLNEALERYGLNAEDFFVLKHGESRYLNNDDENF

U2OS [11] = test: Downregulation of N-stearoylethanolamine level in human U2OS cells at 10 uM after 4 hrs by LC-MS/MS analysis; assay type: functional, cell-based; method in brief: as §1
U2OS [12] = test: Inhibition of serine hydrolase in human U2OS cytosolic fraction at 10 uM preincubated for 30 mins followed by FP-TAMRA addition and measured after 15 mins by SDS-PAGE based competitive ABPP analysis
Method in brief: (§3)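 U2OS cytosol or membrane lysate at 2.5 μg/μL, pretreated with inhibitor or DMSO vehicle for 30 min at rt. Probe then added for 15 min at rt: MB064 at 2 μM or FP-TAMRA at 500 nM. Samples denatured in Laemmli buffer and resolved by SDS-PAGE. In-gel fluorescence scanned at Cy3/Cy5 settings and normalized to Coomassie staining.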

U2OS [13] = test: Inhibition of serine hydrolase in human U2OS cell membrane fraction at 10 uM preincubated for 30 mins followed by MB064 addition and measured after 15 mins by SDS-PAGE based competitive ABPP analysis; method in brief: as §3
[14] = molecular target: T1, Phospholipase A and acyltransferase 2 (Homo sapiens); test: Inhibition of full-length C-terminal FLAG-tagged human PLAAT2 expressed in human U2OS cells assessed as reduction in absolute N-palmitoylethanolamine level at 10 uM incubated for 4 hrs by LC-MS/MS analysis; assay type: cell-based; method in brief: as §1
[15] = molecular target: Fatty-acid amide hydrolase 1 (Mus musculus) (UniProt O08914); test: Inhibition of mouse brain membrane FAAH assessed as enzyme remaining activity at 10 uM preincubated for 30 mins followed by MB064 or FP-TAMRA addition and measured after 15 mins by SDS-PAGE based ABPP analysis relative to control; assay type: cell membranes; method in brief: as §2
Fatty-acid amide hydrolase 1 (Mus musculus), sequence (O08914 whole entry): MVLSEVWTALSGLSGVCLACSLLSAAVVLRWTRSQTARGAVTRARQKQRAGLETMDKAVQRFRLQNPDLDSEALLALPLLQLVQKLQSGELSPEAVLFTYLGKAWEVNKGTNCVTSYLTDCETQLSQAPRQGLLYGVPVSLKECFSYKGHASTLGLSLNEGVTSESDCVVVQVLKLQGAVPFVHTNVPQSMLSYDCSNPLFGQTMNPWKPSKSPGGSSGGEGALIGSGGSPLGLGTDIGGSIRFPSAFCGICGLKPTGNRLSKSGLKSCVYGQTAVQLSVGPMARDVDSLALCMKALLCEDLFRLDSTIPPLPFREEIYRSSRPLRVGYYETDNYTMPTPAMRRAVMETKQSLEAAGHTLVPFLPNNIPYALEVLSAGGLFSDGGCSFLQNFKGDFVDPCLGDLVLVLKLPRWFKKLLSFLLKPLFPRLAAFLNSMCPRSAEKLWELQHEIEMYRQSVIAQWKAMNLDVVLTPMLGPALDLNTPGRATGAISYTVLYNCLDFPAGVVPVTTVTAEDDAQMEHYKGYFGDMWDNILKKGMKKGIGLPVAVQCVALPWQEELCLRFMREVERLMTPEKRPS

[16] = molecular target: T1, Phospholipase A and acyltransferase 2 (Homo sapiens); test: Inhibition of full-length C-terminal FLAG-tagged human PLAAT2 expressed in human U2OS cells assessed as reduction in absolute N-palmitoleoylethanolamine level at 10 uM incubated for 4 hrs by LC-MS/MS analysis; assay type: cell-based; method in brief: as §1
U2OS [17] = test: Downregulation of N-arachidonoylethanolamine level in human U2OS cells at 10 uM after 4 hrs by LC-MS/MS analysis; assay type: functional, cell-based; method in brief: as §1

O=C(CCCc1ccccc1)C(=O)NCCc1ccc(Oc2ccccc2)cc1
inhibition (U2OS [1]): inactive | inhibition [2]: Active | Activity [3]: 97% | inhibition [4]: inactive | Activity [5]: 32% | Activity [6]: 83% | inhibition [7]: Active | inhibition [8]: Active | inhibition [9]: Active | Activity [10]: 92% | inhibition (U2OS [11]): inactive | inhibition (U2OS [12]): inactive | inhibition (U2OS [13]): inactive | inhibition [14]: Active | Activity [15]: 108% | inhibition [16]: Active | inhibition (U2OS [17]): inactive
